According to ChEMBL document CHEMBL3091318, “Potent and broad-spectrum antibacterial activity of indole-based bisamidine antibiotics: synthesis and SAR of novel analogs of MBX 1066 and MBX 1090” (2013):
≈ marks a conversion by molar mass, not a printed value.

Tests used:
Type in all cases: functional
Escherichia coli [1] = assay: Antimicrobial activity against TolC efflux-deficient Escherichia coli K-12 after 16 to 20 hrs by broth microdilution method
Procedure, shortened: (§1)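 CLSI broth microdilution. Log-phase cultures grown in cation-adjusted Mueller–Hinton broth and seeded at 1×10^5 CFU/mL. Plates incubated at 37 °C with shaking for 16–20 h. DMSO stocks of compound were diluted into medium to 1% DMSO final. Growth was read as OD600. MIC (μg/ml) is the lowest concentration with no apparent growth, averaged over at least 3 assays.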

Escherichia coli [2] = assay: Antimicrobial activity against efflux pump-positive Escherichia coli K-12 after 16 to 20 hrs by broth microdilution method; procedure, shortened: as §1
Pseudomonas aeruginosa [3] = assay: Antimicrobial activity against efflux pump mexAB-oprM-deficient Pseudomonas aeruginosa PAO1 after 16 to 20 hrs by broth microdilution method; procedure, shortened: as §1
Enterococcus faecalis [4] = assay: Antimicrobial activity vancomycin-resistant Enterococcus faecalis ATCC 51575 after 16 to 20 hrs by broth microdilution method
Procedure, shortened: (§2)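 CLSI broth microdilution. Log-phase cultures in cation-adjusted Mueller–Hinton broth were seeded at 1×10^5 CFU/mL and incubated at 37 °C with shaking for 16–20 h. Compounds were diluted from DMSO stocks to a final 1% DMSO. Growth was read as OD600, and MIC was taken as the lowest concentration with no apparent growth. At least 3 runs were done, and the average MIC is reported in μg/ml.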

Staphylococcus aureus [5] = assay: Antimicrobial activity against Staphylococcus aureus ATCC 25923 after 16 to 20 hrs by broth microdilution method; procedure, shortened: as §2
Staphylococcus aureus [6] = assay: Antimicrobial activity methicillin-resistant against Staphylococcus aureus clinical isolate 1094 after 16 to 20 hrs by broth microdilution method
Enterococcus faecalis [7] = assay: Antimicrobial activity Enterococcus faecalis ATCC 29212 after 16 to 20 hrs by broth microdilution method; procedure, shortened: as §1
Bacillus anthracis = assay: Antimicrobial activity against Bacillus anthracis Sterne after 16 to 20 hrs by broth microdilution method; procedure, shortened: as §2
Pseudomonas aeruginosa [8] = assay: Antimicrobial activity against efflux pump-positive Pseudomonas aeruginosa PAO1 ATCC BAA-47 after 16 to 20 hrs by broth microdilution method; procedure, shortened: as §1
Acinetobacter baumannii = assay: Antimicrobial activity against Acinetobacter baumannii ATCC 19606 after 16 to 20 hrs by broth microdilution method; procedure, shortened: as §1
Haemophilus influenzae = assay: Antimicrobial activity against Haemophilus influenzae ATCC 10211 after 16 to 20 hrs by broth microdilution method
Procedure, shortened: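 Broth microdilution per CLSI in Haemophilus Test Medium at 37 °C under 5% CO₂ for 16–20 h, seeded at 1×10^5 CFU/mL. Compound was added from DMSO stocks to 1% DMSO final. Growth was read as OD600. MIC (μg/ml) is the lowest concentration without apparent growth, averaged from at least 3 runs.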

Klebsiella pneumoniae = assay: Antimicrobial activity against Klebsiella pneumoniae ATCC 13882 after 16 to 20 hrs by broth microdilution method; procedure, shortened: as §1

SMILES	MIC (Escherichia coli [1]) [µg/mL]	MIC (Escherichia coli [2]) [µg/mL]	MIC (Pseudomonas aeruginosa [3]) [µg/mL]	MIC (Enterococcus faecalis [4]) [µg/mL]	MIC (Staphylococcus aureus [5]) [µg/mL]	MIC (Staphylococcus aureus [6]) [µg/mL]	MIC (Enterococcus faecalis [7]) [µg/mL]	MIC (Bacillus anthracis) [µg/mL]	MIC (Pseudomonas aeruginosa [8]) [µg/mL]	MIC (Acinetobacter baumannii) [µg/mL]	MIC (Haemophilus influenzae) [µg/mL]	MIC (Klebsiella pneumoniae) [µg/mL]
c1cc2cc(CCCCc3cc4ccc(C5=NCCCN5)cc4[nH]3)[nH]c2cc1C1=NCCCN1	0.16 (≈ 0.354 µM)	1.25 (≈ 2.76 µM)	40 (≈ 88.4 µM)	0.31 (≈ 0.685 µM)	0.63 (≈ 1.39 µM)	1.25 (≈ 2.76 µM)	2.5 (≈ 5.52 µM)	1.25 (≈ 2.76 µM)	40 (≈ 88.4 µM)	> 80		
O=C(O)c1cn(C2CC2)c2cc(N3CCNCC3)c(F)cc2c1=O [CIPROFLOXACIN]	≤ 0.02	≤ 0.02	≤ 0.02	0.63 (≈ 1.9 µM)	0.31 (≈ 0.936 µM)		1.25 (≈ 3.77 µM)	0.08 (≈ 0.241 µM)	0.63 (≈ 1.9 µM)	1.25 (≈ 3.77 µM)	10 (≈ 30.2 µM)	0.04 (≈ 0.121 µM)
O=C(O)C(F)(F)F.OC1CN=C(c2ccc3cc(-c4ccc(-c5cc6ccc(C7=NCC(O)CN7)cc6[nH]5)cc4)[nH]c3c2)NC1 (stereo not given)	0.63	1.25	0.31	0.63	0.31	0.31	0.16	0.16	1.25	> 80	1.25	0.63
CC1CN=C(c2ccc3cc(-c4ccc(-c5cc6ccc(C7=NCC(C)CN7)cc6[nH]5)cc4)[nH]c3c2)NC1.O=C(O)C(F)(F)F (stereo not given)	0.16	0.31	0.63	0.08	0.08	0.08	0.16	0.08	0.63	40	1.25	0.31
O=C(O)C(F)(F)F.c1cc2cc(-c3ccc(-c4cc5ccc(C6=NCCN6)cc5[nH]4)o3)[nH]c2cc1C1=NCCN1	0.63	20	> 80	> 80	40	40	> 80	5	> 80	> 80		> 80
CC(=O)O.c1cc2cc(-c3cnc(-c4cc5ccc(C6=NCCN6)cc5[nH]4)cn3)[nH]c2cc1C1=NCCN1	0.63	20	> 80	10	5	5	20	2.5	> 80	> 80		10
Cl.N/N=C(/N)c1ccc2cc(-c3ccc(-c4cc5ccc(/C(N)=N\N)cc5[nH]4)cc3)[nH]c2c1	0.63	2.5		0.63	0.63	1.25	0.63	0.31	10	> 80		1.25
Cl.N=C(N)c1ccc2cc(-c3ccc(-c4cc5ccc(C(=N)N)cc5[nH]4)cc3)[nH]c2c1	0.16	0.63		0.16	0.16	0.31	0.04	0.08	10	40		0.63
N/C(=N\O)c1ccc2cc(-c3ccc(-c4cc5ccc(/C(N)=N\O)cc5[nH]4)cc3)[nH]c2c1	0.63 (≈ 1.48 µM)	> 80	> 80	1.25 (≈ 2.94 µM)	0.31 (≈ 0.73 µM)	1.25 (≈ 2.94 µM)	2.5 (≈ 5.89 µM)	0.16 (≈ 0.377 µM)	> 80			> 80
O=C(O)C(F)(F)F.c1cc2cc(-c3ccc(-c4cc5ccc(C6=NCCN6)cc5[nH]4)s3)[nH]c2cc1C1=NCCN1	0.31	0.63	1.25	1.25	0.16	0.31	1.25	0.16	10	10	0.63	0.63
NC(=O)c1ccc2cc(-c3ccc(-c4cc5ccc(C(N)=O)cc5[nH]4)cc3)[nH]c2c1	5 (≈ 12.7 µM)	> 80	> 80	> 80	2.5 (≈ 6.34 µM)	> 80	10 (≈ 25.4 µM)	> 80	> 80	> 80		> 80
